These results are taken from ChEMBL document CHEMBL2380272, “Biological evaluation of bisbenzaldehydes against four Mycobacterium species” (Eur J Med Chem, 2013).

Values after ≈ are worked out from the molar mass of the structure shown.

Assay [1] relates to Mycobacterium tuberculosis. As to the kind of experiment: Antimycobacterial activity against multidrug-resistant Mycobacterium tuberculosis LAM-1 clinical isolate assessed as growth inhibition after 6 days by BACTEC 460-TB method. In kind it is functional. The note with it: LAM-1, 144 h. The procedure, abridged:
(§1)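 BACTEC 460-TB radiometric assay measuring 14CO2 from 14C-palmitic acid. The MDR LAM-1 isolate was precultured to growth index 300, then inoculated into a fresh vial with compound dilutions made in 7H9 + 10% OADC. Final concentrations were 0.4–1.2 µM. GI was read daily. MIC90 and MIC99 came from comparison with untreated controls diluted 10- and 100-fold. A 0.1 µg/mL isoniazid culture served as the resistance control.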

Assay [2] concerns Mycobacterium tuberculosis. As to the kind of experiment: Antimycobacterial activity against multidrug-resistant Mycobacterium tuberculosis LAM-1 clinical isolate assessed as growth inhibition at 1 to 1.2 uM after 6 days by BACTEC 460-TB method relative to 10 to 100 times diluted untreated control. In kind it is functional. The procedure, abridged:
as §1

On to `O=Cc1ccc(OCCCCCCCCCOc2ccc(C=O)cc2)cc1`, for which the MIC90 in assay [1] was found to be 0.6 µM (≈ 0.221 µg/mL).

On to `O=Cc1ccc(OCCCCCCCCCCOc2ccc(C=O)cc2)cc1`, for which the MIC90 in assay [1] was 0.6 µM (≈ 0.229 µg/mL). Regarding `O=Cc1ccc(OCCCCCCCCCCCOc2ccc(C=O)cc2)cc1`, the “growth inhibition (GI)” value in assay [2] stood at 99%. In addition, in assay [1], the MIC90 came to 0.6 µM (≈ 0.238 µg/mL). Turning to `O=Cc1ccc(OCCCCCCCCCCCCOc2ccc(C=O)cc2)cc1`, in assay [2], the “growth inhibition (GI)” value was 99%. In assay [1], the MIC90 is 0.4 µM (≈ 0.164 µg/mL).

For orientation: MIC90 means an inhibitory concentration at the 90% level, which refers to growth in some studies and to a panel of isolates in others.
